# Where two headings read alike, the source gives them in different places.
# Columns and labels:
# [1] = cited from earlier work
# [2] = cited from earlier work; remark: listed apart in the source
# [3] = Population PK analysis of pemigatinib in patients with advanced malignancies; assay type: in vivo, human
# Procedure, shortened: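 Sampling was rich in phase 1 and sparse in phase 2. Values <1 nM (LLOQ) were excluded. Log-transformed data were fitted with 1-/2-compartment models with first-order absorption and linear elimination. Covariates were GAM-screened, then added and removed stepwise in NONMEM. 95% CIs came from a 500-run bootstrap, with VPC.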
# [4] = cited from earlier work; remark: listed apart in the source
# [5] = cited from earlier work; remark: listed apart in the source
# [6] = fed state (high-fat and high-calorie diet); ref data on file; cited from earlier work
# [7] = cited from earlier work; remark: listed apart in the source
# [8] = Hyperphosphatemia in patients of the population PK dataset; assay type: in vivo, human
# Procedure, shortened: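 Pooled patients from three open-label trials on once-daily oral dosing: phase 1/2 advanced malignancies (1–20 mg escalation, 9 or 13.5 mg expansion; monotherapy or combination; 2-weeks-on/1-week-off or continuous, 21-day cycles; N = 157); Japanese phase 1 (9 or 13.5 mg, intermittent; N = 25); phase 2 cholangiocarcinoma (13.5 mg, 2-weeks-on/1-week-off; N = 136). Hyperphosphatemia scored after treatment.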
# [9] = cited from earlier work; remark: listed apart in the source
# [10] = cited from earlier work; remark: listed apart in the source
# [11] = cited from earlier work; remark: listed apart in the source
# [12] = final model covariate coefficient
# [13] = final model covariate power term
# [14] = final population PK model, Table 4
smiles,measurement,setting,value
"CCN1C(=O)N(c2c(F)c(O)cc(OC)c2F)Cc2cnc3[nH]c(CN4CCOCC4)cc3c21 [M2, O‐desmethyl pemigatinib]",share of the metabolite burden in urine and feces,"[1]; M2 and its secondary metabolites (M7, M8, and M9) together, ref data on file",76.9%
"CCN1C(=O)N(c2c(F)c(OC)cc(OC)c2F)Cc2cnc3[nH]c(CN4CCOCC4)cc3c21 [pemigatinib, Pemigatinib]",pemigatinib AUC increase,[2]; coadministered with itraconazole (strong CYP3A4 inhibitor),≈ 90%
same,pemigatinib AUC decrease,[2]; coadministered with rifampin (strong CYP3A4 inducer),85%
same,CL/F with moderate CYP3A4 inducer higher than pemigatinib alone,[3]; 1 patient,≈ 100%
same,CL/F,[3]; base structural model,10.7 L/h
same,IIV for Vc/F,[3]; base structural model,44.6 % CV
same,IIV for Vp/F,[3]; base structural model,37.3 % CV
same,IIV for ka,[3]; base structural model,133 % CV
same,Q/F,[3]; base structural model,14.5 L/h
same,Vc/F,[3]; base structural model,134 L
same,Vp/F,[3]; base structural model,87.0 L
same,first-order ka,[3]; base structural model,0.997 h⁻¹
same,CL/F of pemigatinib alone,[3]; comparator for the patient on a moderate CYP3A4 inducer,11.7 L/h
same,"predicted Cmax steady state (Cmax,ss)",[3]; female patients,96.53 ng/mL
same,Magnitude of Interindividual Variability of CL/F,[3]; final model,43.4 %CV
same,Magnitude of Interindividual Variability of Vc/F,[3]; final model,35.1 %CV
same,Magnitude of Interindividual Variability of ka,[3]; final model,127 %CV
same,contribution of sex to the change of oral clearance,[3]; final model,< 20%
same,decrease of typical CL/F by phosphate binder coadministration,[3]; final model,14.1%
same,increase of typical Vc/F by proton pump inhibitor coadministration,[3]; final model,24.4%
same,"typical CL/F, males higher compared with females",[3]; final model,19.0%
same,"typical ka, males lower compared with females",[3]; final model,56.5%
same,"Proton pump inhibitor on Vc/F, Population Mean",[3]; [12],–0.244
same,"Sex (male vs female) on CL, Population Mean",[3]; [12],0.190
same,"Body weight (median = 73.3 kg) on Vc/F, Population Mean",[3]; [13],0.738
same,"Body weight on Vp/F, Population Mean",[3]; [13],1.22
same,typical apparent volume of distribution of the peripheral compartment (Vp/F),"[3]; final model, 73.3-kg patient",80.1 L
same,typical ka,"[3]; final model, female patients",1.49 h⁻¹
same,typical absorption rate constant (ka),"[3]; final model, females",1.49 L/h
same,typical oral clearance (CL/F),"[3]; final model, females",10.3 L/h
same,"CL/F, Population Mean",[3]; [14],9.00 L/h
same,"Q/F, Population Mean",[3]; [14],16.0 L/h
same,"Vc/F, Population Mean",[3]; [14],161 L
same,"Vp/F, Population Mean",[3]; [14],80.1 L
same,"ka, Population Mean",[3]; [14],1.49 h⁻¹
same,increase of typical CL/F by coadministration with a weak CYP3A4 inducer,[3]; full multivariate PK model (covariate removed from final model),24.2%
same,Vd/F,"[3]; human, plasma, oral",122 L
same,half-life,"[3]; human, plasma, oral",16 h
same,"increase in Cmax,ss, female vs male patients",[3]; post hoc estimates,27%
same,Cmax,"[3]; read-out: predicted Cmax steady state (Cmax,ss), female patients",198 nM
same,post hoc-estimated CL/F,[3]; the 1 patient with concomitant moderate CYP3A4 inducer,22.8 L/h
same,geometric mean CL/F,[3]; this population PK analysis,10.9 L/h
same,effect on the overall exposure of pemigatinib,[4]; coadministration with esomeprazole or ranitidine,modest effect
same,AUC decrease,[4]; with esomeprazole (PPI),8%
same,AUC increase,[4]; with ranitidine (H2-receptor antagonist),3%
same,accumulation ratio for AUC0-24,[5],≈ 1.6
same,terminal elimination half-life,[5],≈ 15 hours
same,pharmacokinetics linearity,[5]; dose range of 1 to 20 mg,linear
same,delay of median time to Cmax,[6],4.02 h
same,DDI with a weak CYP3A4 inhibitor,[7]; PBPK modeling,no DDI
same,predicted decrease in AUC,"[7]; coadministered with a strong or moderate CYP3A4 inducer, data on file",> 50%
same,predicted increase in AUC,"[7]; coadministered with a strong or moderate CYP3A4 inhibitor, data on file",> 50%
same,reduction of AUC,[7]; coadministration of moderate CYP3A4 inducers,> 50%
same,"renal clearance, % of total clearance","[1]; Introduction, no reference given",1.19%
same,predominant clearance pathway in humans,"[1]; in vitro and in vivo data, no reference given",liver metabolism
same,administered radioactive dose recovered as unchanged pemigatinib in feces,[1]; ref data on file,1.3%
same,"known metabolites, share of total radioactivity",[1]; ref data on file,72%
same,"Hyperphosphatemia, Yes",[8]; N = 318,215 (67.6) n (%)
same,patients who developed hyperphosphatemia after treatment,[8]; patients included in this analysis (N = 318),~68%
same,"renal clearance, % of total clearance",[9],1%
same,exposure geometric mean ratio vs normal renal function,[9]; end-stage renal disease after hemodialysis,91.3%
same,exposure geometric mean ratio vs normal renal function,[9]; end-stage renal disease before hemodialysis,76.8%
same,pemigatinib AUC increase,[9]; patients with severe renal impairment,59%
same,pemigatinib AUC increase,[10]; patients with moderate hepatic impairment,46%
same,pemigatinib AUC increase,[10]; patients with severe hepatic impairment,74%
same,Biopharmaceutics Classification System class,[11],Class II
same,permeability,[11],high
same,solubility,[11],pH‐dependent

# Source: paper PMC9306536 (Clinical Pharmacology in Drug Development, 2022)
